# Assay results from ChEMBL document CHEMBL1139384, “First Cdc7 kinase inhibitors: pyrrolopyridinones as potent and orally active antitumor agents. 2. Lead discovery” (J Med Chem, 2009).
# Legend:
# [1] = molecular target: Cell division cycle 7-related protein kinase (Homo sapiens, UniProt O00311); experiment: Inhibition of human Cdc7 assessed as inhibition of rate of phosphorylation of Mcm2 protein
# [2] = tested on: A2780; experiment: Antiproliferative activity against human A2780 cells after 72 hrs by luciferase based assay; format: functional, cell-based
# [3] = molecular target: Cyclin-dependent kinase 9 (Homo sapiens, UniProt P50750); experiment: Inhibition of CDK9
# Sequence of Cyclin-dependent kinase 9 (P50750 whole entry): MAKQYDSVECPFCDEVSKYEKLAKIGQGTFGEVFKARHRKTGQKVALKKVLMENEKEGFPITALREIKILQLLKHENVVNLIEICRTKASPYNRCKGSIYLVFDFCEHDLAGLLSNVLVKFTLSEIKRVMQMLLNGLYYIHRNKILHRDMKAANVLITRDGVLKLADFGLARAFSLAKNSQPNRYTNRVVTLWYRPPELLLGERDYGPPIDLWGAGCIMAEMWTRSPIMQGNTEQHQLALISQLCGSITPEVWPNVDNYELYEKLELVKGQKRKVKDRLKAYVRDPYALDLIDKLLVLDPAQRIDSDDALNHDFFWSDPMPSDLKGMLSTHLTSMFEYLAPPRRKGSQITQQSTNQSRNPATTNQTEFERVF
# [4] = Volume of distribution at steady state in nu/nu mouse at 10 mg/kg, iv administered as single dose; format: ADME, organism-based; parameters: dose 10 mg/kg, route intravenous; conditions: in vivo, read-out: Vdss
# Method in brief: (§1)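 Overnight-fasted male Nu/Nu mice got a single 10 mg/kg dose in 5% dextrose, iv or po, three mice per route. Saphenous blood was drawn at 0.083 (iv) or 0.25 (po), 0.5, 1, 6 and 24 h. Plasma was assayed by LC/MS/MS and analysed noncompartmentally. Tmax is the observed peak time, Vss = CL·MRT, and F is the ratio of dose-normalized AUC∞ po/iv.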
# [5] = AUC (0 to infinity) in nu/nu mouse at 10 mg/kg, po administered as single dose; format: ADME, organism-based; parameters: time infinity, dose 10 mg/kg, route oral; conditions: plasma
# Method in brief: (§2)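 Single iv or oral dose in 5% dextrose to overnight-fasted animals. Nu/Nu mice: males, 3 per route, saphenous bleeds to 24 h. Han-Wistar rats: males, 3 per route, jugular bleeds to 24 h. Beagle dogs: 2 per sex, iv and po crossover 2 weeks apart, jugular bleeds to 48 h. Plasma by LC/MS/MS; noncompartmental parameters, AUC by linear trapezoid with extrapolation.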
# [6] = Metabolic stability in human hepatocytes expressing CYP3A4 assessed as drug remaining after 1 hr; format: ADME, cell-based, Hepatocyte; conditions: read-out: Stability
# [7] = Half life in nu/nu mouse at 10 mg/kg, po administered as single dose; format: ADME, organism-based; parameters: dose 10 mg/kg, route oral; conditions: in vivo; method in brief: as §2
# [8] = Cmax in nu/nu mouse at 10 mg/kg, iv administered as single dose; format: ADME, organism-based; parameters: dose 10 mg/kg, route intravenous; conditions: in vivo; method in brief: as §2
# [9] = Tmax in nu/nu mouse at 10 mg/kg, po administered as single dose; format: ADME, organism-based; parameters: dose 10 mg/kg, route oral; conditions: in vivo; method in brief: as §1
# [10] = Oral bioavailability in nu/nu mouse at 10 mg/kg administered as single dose; format: ADME, organism-based; conditions: in vivo; method in brief: as §1
# [11] = AUC (0 to infinity) in nu/nu mouse at 10 mg/kg, iv administered as single dose; format: ADME, organism-based; parameters: dose 10 mg/kg, route intravenous, time infinity; conditions: plasma; method in brief: as §2
# [12] = Half life in nu/nu mouse at 10 mg/kg, iv administered as single dose; format: ADME, organism-based; parameters: dose 10 mg/kg, route intravenous; conditions: in vivo; method in brief: as §2
# [13] = Solubility in pH 7.0 buffer
# [14] = Cmax in nu/nu mouse at 10 mg/kg, po administered as single dose; format: ADME, organism-based; parameters: dose 10 mg/kg, route oral; conditions: in vivo; method in brief: as §2
# [15] = Clearance in nu/nu mouse at 10 mg/kg, iv administered as single dose; format: ADME, organism-based; parameters: dose 10 mg/kg, route intravenous; conditions: in vivo; method in brief: as §2
# [16] = tested on: Hepatocyte; experiment: Metabolic stability in rat hepatocytes assessed as intrinsic clearance at 1 uM; format: cell-based; conditions: Liver
# [17] = Antiproliferative activity against human NCI-H929 cells after 72 hrs by luciferase based assay; format: functional, cell-based; conditions: NCI-H929, 72 h
# Method in brief: (§3)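 Cells seeded at 2500–5000/well in complete medium (RPMI1640, McCoy's or DMEM with 10% FCS, by line); compound added after 24 h, 72 h at 37 °C, 5% CO2.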
# [18] = tested on: COLO 205; experiment: Antiproliferative activity against human COLO205 cells after 72 hrs by luciferase based assay; format: functional, cell-based; conditions: COLO 205, 72 h
# [19] = tested on: MCF7; experiment: Antiproliferative activity against human MCF7 cells after 72 hrs by luciferase based assay; format: functional, cell-based; conditions: MCF7, 72 h
# [20] = tested on: HT-29; experiment: Antiproliferative activity against human HT-29 cells after 72 hrs by luciferase based assay; format: functional, cell-based; conditions: HT-29, 72 h; method in brief: as §3
# [21] = tested on: SW48; experiment: Antiproliferative activity against human SW48 cells after 72 hrs by luciferase based assay; format: functional, cell-based; conditions: SW48, 72 h; method in brief: as §3
# [22] = tested on: A2780; experiment: Antitumor activity against human A2780 cells xenografted in CDI nu/nu mouse assessed as tumor growth inhibition at 60 mg/kg, po administered for 10 days; format: functional; conditions: A2780, 240 h, read-out: TGI
# [23] = Apparent permeability by PAMPA method; format: ADME; conditions: read-out: permeability
# [24] = tested on: L-363; experiment: Antiproliferative activity against human L363 cells after 72 hrs by luciferase based assay; format: functional, cell-based; conditions: L-363, 72 h; method in brief: as §3
# [25] = tested on: NHDF; experiment: Antiproliferative activity against human NHDF cells after 72 hrs by luciferase based assay; format: cell-based
# [26] = tested on: Rattus norvegicus; experiment: Antitumor activity against DMBA-induced mammary carcinoma in CD OFA rat assessed as duration of tumor stabilization maintenance at 20 mg/kg, po administered for 10 days; format: functional
# Method in brief: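 DMBA tumors induced in female CD OFA rats by single intragastric 20 mg DMBA in sesame oil; after about 50 days, rats with a mammary tumor of at least 1 cm given 20 mg/kg orally twice daily for 10 days in glucose solution, or vehicle; 10 per group; tumor volume by Vernier calipers.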
# [27] = Antiproliferative activity against human […] cells after 72 hrs by luciferase based assay; format: functional, cell-based; method in brief: as §3
# [28] = Antiproliferative activity against human SW403 cells after 72 hrs by luciferase based assay; format: functional, cell-based; conditions: SW-403, 72 h; method in brief: as §3
# [29] = tested on: OPM-2; experiment: Antiproliferative activity against human OPM2 cells after 72 hrs by luciferase based assay; format: functional, cell-based; conditions: OPM-2, 72 h; method in brief: as §3
# Sequence of Cell division cycle 7-related protein kinase (O00311 whole entry): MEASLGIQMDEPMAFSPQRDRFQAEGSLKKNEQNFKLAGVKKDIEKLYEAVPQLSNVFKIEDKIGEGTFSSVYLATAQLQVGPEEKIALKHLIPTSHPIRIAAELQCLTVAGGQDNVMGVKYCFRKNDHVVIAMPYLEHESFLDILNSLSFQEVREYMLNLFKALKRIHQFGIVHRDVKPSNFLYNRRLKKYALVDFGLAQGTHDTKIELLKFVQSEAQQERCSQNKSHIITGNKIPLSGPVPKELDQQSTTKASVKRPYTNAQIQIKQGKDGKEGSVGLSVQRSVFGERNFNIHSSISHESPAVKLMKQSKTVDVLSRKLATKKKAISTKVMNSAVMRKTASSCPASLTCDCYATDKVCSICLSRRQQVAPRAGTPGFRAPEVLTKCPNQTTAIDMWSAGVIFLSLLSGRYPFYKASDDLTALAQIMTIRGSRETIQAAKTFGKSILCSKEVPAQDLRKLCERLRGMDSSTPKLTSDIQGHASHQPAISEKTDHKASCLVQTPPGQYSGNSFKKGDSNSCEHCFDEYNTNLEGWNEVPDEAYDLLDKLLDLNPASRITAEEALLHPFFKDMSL
Compound,IC50 [1],"IC50 ([2]; Homo sapiens, A2780, 72 h)",also measured
Nc1nccc(-c2cc3c([nH]2)C(CCCOCc2ccccc2)CNC3=O)n1 (centres undefined),24 nM,2000 nM,–
Nc1nccc(-c2cc3c([nH]2)C(CCCO)CNC3=O)n1 (centres undefined),12 nM,6000 nM,–
CC(C)C1CNC(=O)c2cc(-c3ccnc(N)n3)[nH]c21 (stereo in doubt; 87-2),1 nM,–,IC50 [3]: 73 nM; IC50 ([2]; a2780): 600 nM
Nc1nccc(-c2cc3c([nH]2)C(CCC(F)(F)F)CNC3=O)n1 (stereo in doubt; 93-1),12 nM,–,IC50 [3]: 218 nM; IC50 ([2]; a2780): 1000 nM
Nc1nccc(-c2cc3c([nH]2)C(CCC(F)(F)F)CNC3=O)n1 (stereo in doubt; 93-2) [listing 1 of 2 here],11 nM,–,Vd [4]: 1.5 L/kg; AUC(0-inf) [5]: 1.7 µM·h; IC50 [3]: 395 nM; remaining at 1 h [6]: 94%; half-life [7]: 102 min; IC50 ([2]; a2780): 300 nM; Cmax [8]: 13.6 µM; Tmax [9]: 19.8 min; bioavailability [10]: 31%; AUC(0-inf) [11]: 5.3 µM·h; half-life [12]: 54 min; solubility [13]: 195 µM; Cmax [14]: 0.8 µM; clearance [15]: 88.3 mL/min/kg
CCC1CNC(=O)c2cc(-c3ccnc(N)n3)[nH]c21 (stereo in doubt; 86),5 nM,–,–
CC1Cc2[nH]c(-c3ccncc3)cc2C(=O)N1 (centres undefined),13 nM,2400 nM,–
O=C1NCC(c2ccccc2)c2[nH]c(-c3ccncc3)cc21 (centres undefined),20 nM,4000 nM,–
Nc1nccc(-c2cc3c([nH]2)C(CCO)CNC3=O)n1 (centres undefined),4 nM,1100 nM,–
Nc1nccc(-c2cc3c([nH]2)CC(C2CC2)NC3=O)n1 (centres undefined),11 nM,1100 nM,–
CCC1CNC(=O)c2cc(-c3ccnc(N)n3)[nH]c21 (stereo in doubt; 86-1) [listing 1 of 2 here],4 nM,–,Vd [4]: 1.5 L/kg; AUC(0-inf) [5]: 3.6 µM·h; IC50 [3]: 73 nM; remaining at 1 h [6]: 99%; half-life [7]: 78 min; Cmax [8]: 12.6 µM; Tmax [9]: 20.4 min; bioavailability [10]: 74%; AUC(0-inf) [11]: 4.9 µM·h; half-life [12]: 12 min; solubility [13]: > 225 µM; Cmax [14]: 2.7 µM; clearance [15]: 125 mL/min/kg
CC1CNC(=O)c2cc(-c3ccncc3)[nH]c21 (centres undefined),10 nM,600 nM,–
CC(C)C1Cc2[nH]c(-c3ccnc(N)n3)cc2C(=O)N1 (centres undefined),12 nM,1300 nM,–
CCC1(CC)CNC(=O)c2cc(-c3ccnc(N)n3)[nH]c21,5 nM,200 nM,–
O=C1NCC(CCF)c2[nH]c(-c3ccncc3)cc21 (centres undefined),2 nM,600 nM,–
CC(C)C1Cc2[nH]c(-c3ccncc3)cc2C(=O)N1 (centres undefined),6 nM,900 nM,–
Nc1nccc(-c2cc3c([nH]2)[C@H](CCF)CNC3=O)n1,5 nM,1000 nM,IC50 [3]: 96 nM
Nc1nccc(-c2cc3c([nH]2)C(CCC(F)(F)F)CNC3=O)n1 (stereo in doubt; 93-2) [listing 2 of 2 here],–,–,CL (mL.min-1.kg-1) [16]: 8.33
O=C1NC(C2CC2)Cc2[nH]c(-c3ccncc3)cc21 (centres undefined),5 nM,1300 nM,–
CC1Cc2[nH]c(-c3ccnc(N)n3)cc2C(=O)N1 (centres undefined),–,3900 nM,–
Nc1nccc(-c2cc3c([nH]2)C(CCF)CNC3=O)n1 (centres undefined),3 nM,600 nM,–
Nc1nccc(-c2cc3c([nH]2)C[C@H](COCc2ccccc2)NC3=O)n1,52 nM,3000 nM,–
Nc1nccc(-c2cc3c([nH]2)C(C2CCC2)CNC3=O)n1 (stereo in doubt; 88-2),2 nM,–,IC50 [3]: 96 nM; IC50 ([2]; a2780): 200 nM

Compound,IC50 [1],"IC50 ([2]; Homo sapiens, A2780, 72 h)",also measured
CC(C)C1CNC(=O)c2cc(-c3ccncc3)[nH]c21 (centres undefined),10 nM,500 nM,–
CCC1CNC(=O)c2cc(-c3ccnc(N)n3)[nH]c21 (stereo in doubt; 86-2),5 nM,400 nM,IC50 [3]: 17 nM
Nc1nccc(-c2cc3c([nH]2)C(CCOCc2ccccc2)CNC3=O)n1 (centres undefined),7 nM,400 nM,–
CC(C)C1CNC(=O)c2cc(-c3ccnc(N)n3)[nH]c21 (stereo in doubt; 87),4 nM,–,IC50 ([2]; a2780): 400 nM
CC1(C)Cc2[nH]c(-c3ccncc3)cc2C(=O)N1,32 nM,1200 nM,–
CCC1CNC(=O)c2cc(-c3ccnc(N)n3)[nH]c21 (stereo in doubt; 86-1) [listing 2 of 2 here],–,–,CL (mL.min-1.kg-1) [16]: 5
O=C1NCC(C2CCC2)c2[nH]c(-c3ccncc3)cc21 (centres undefined),3 nM,500 nM,–
CCC1(CC)CNC(=O)c2cc(-c3ccncc3)[nH]c21,6 nM,200 nM,–
Nc1nccc(-c2cc3c([nH]2)CCNC3=O)n1,–,1700 nM,IC50 [3]: 29 nM
Nc1nccc(-c2cc3c([nH]2)C(C2CCC2)CNC3=O)n1 (stereo in doubt; 88),5 nM,–,IC50 ([2]; a2780): 300 nM
CC1(C)Cc2[nH]c(-c3ccnc(N)n3)cc2C(=O)N1,64 nM,1800 nM,–
CCC1CNC(=O)c2cc(-c3ccncc3)[nH]c21 (centres undefined),2 nM,300 nM,–
Nc1nccc(-c2cc3c([nH]2)C(CCC(F)(F)F)CNC3=O)n1 (stereo in doubt; 93),10 nM,–,IC50 ([2]; a2780): 500 nM
CC1CNC(=O)c2cc(-c3ccnc(N)n3)[nH]c21 (centres undefined),6 nM,700 nM,–
CC1(C)CNC(=O)c2cc(-c3ccncc3)[nH]c21,–,200 nM,–
CC(C)CC1Cc2[nH]c(-c3ccncc3)cc2C(=O)N1 (centres undefined),3 nM,800 nM,–
Nc1nccc(-c2cc3c([nH]2)C(C2CCC2)CNC3=O)n1 (stereo in doubt; 88-1),11 nM,–,IC50 [3]: 83 nM; IC50 ([2]; a2780): 1300 nM
O=C1NCCc2[nH]c(-c3ccncc3)cc21,–,1100 nM,IC50 [17]: 1800 nM; IC50 [18]: 1500 nM; IC50 [19]: 1300 nM; IC50 [20]: 5000 nM; IC50 [21]: 1200 nM; inhibition in vivo at 60 mg/kg [22]: 50%; Papp [23]: 1.84 ×10⁻⁶ cm/s; IC50 [24]: 1600 nM; IC50 [25]: 1600 nM; Activity [26]: 25 days; IC50 [27]: 1000 nM; IC50 [28]: 1000 nM; IC50 [29]: 4500 nM
CC(C)C1CNC(=O)c2cc(-c3ccnc(N)n3)[nH]c21 (stereo in doubt; 87-1),13 nM,–,IC50 [3]: 31 nM; IC50 ([2]; a2780): 1000 nM
CC(C)CC1Cc2[nH]c(-c3ccnc(N)n3)cc2C(=O)N1 (centres undefined),8 nM,1600 nM,–
O=C1N[C@@H](COCc2ccccc2)Cc2[nH]c(-c3ccncc3)cc21,44 nM,4800 nM,–
Nc1nccc(-c2cc3c([nH]2)C(c2ccccc2)CNC3=O)n1 (centres undefined),19 nM,3000 nM,–
